Among the data in ChEMBL document CHEMBL1143879, “Identification of novel series of human CCR1 antagonists” (Bioorg Med Chem Lett, 2008) are IC50 and Selectivity ratio values, retold here.

Structures are written as SMILES. Where only a bound is given, the exact number is not on record here.

The target in assay [1] is T1, C-C chemokine receptor type 1 (Homo sapiens, UniProt P32246).
T1 sequence (P32246 whole entry): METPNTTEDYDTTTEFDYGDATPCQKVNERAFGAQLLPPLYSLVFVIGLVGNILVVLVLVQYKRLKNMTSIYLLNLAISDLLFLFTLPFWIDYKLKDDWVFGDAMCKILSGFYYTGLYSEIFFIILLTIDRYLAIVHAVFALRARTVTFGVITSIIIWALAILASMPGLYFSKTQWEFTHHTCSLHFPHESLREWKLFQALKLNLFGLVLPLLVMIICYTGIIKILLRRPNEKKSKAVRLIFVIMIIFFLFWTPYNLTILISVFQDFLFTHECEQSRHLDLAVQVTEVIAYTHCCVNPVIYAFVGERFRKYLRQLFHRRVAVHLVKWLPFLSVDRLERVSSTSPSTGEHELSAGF
As to the kind of experiment: Displacement of [125I]MIP1-alpha from human CCR1 receptor expressed in THP1 cells. It counts as cell-based, THP-1. The method in brief: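 THP-1 cells expressing CCR1, washed in PBS, at 5 × 10⁶/ml with compound or vehicle and 50 pM human [¹²⁵I]MIP-1α. Binding buffer: 50 mM Hepes pH 7.4, 5 mM MgCl₂, 1 mM CaCl₂, 0.5% BSA. Incubated 90 min at room temperature, then filtered on PEI-coated glass fibre and washed with buffer plus 0.5 M NaCl. Bound counts by scintillation. IC50, mean of triplicates in one experiment.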
For orientation: Displacement assays read how much labelled ligand stays bound in the presence of the test substance.

Assay [2] deals with T1, C-C chemokine receptor type 1. As to the kind of experiment: Antagonist activity at human CCR1 receptor expressed in THP1 cells assessed as human MIP-1-alpha-stimulated intracellular calcium level by FLIPR assay. It counts as functional, cell-based, THP-1. In outline: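 THP-1 cells in RPMI-1640 at 2 × 10⁶/ml, mixed 1:1 with calcium dye buffer, loaded 30 min at 37 °C with 2.5 mM probenecid. Cells spun down, resuspended in RPMI-1640 with 0.1% BSA and plated at 1.5 × 10⁵/well with or without compound. Stimulated with 5 nM human MIP-1α; intracellular Ca²⁺ change read by FLIPR. IC50, mean of at least two independent experiments.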

A further assay concerns THP-1. As to the kind of experiment: Inhibition of CCL3-induced chemotaxis in human THP1 cells after 2 hrs. The note with it: THP-1, 2 h. It counts as functional, cell-based. In outline:
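Calcein-labelled THP-1 cells washed in RPMI-1640 and resuspended at 5 × 10⁶/ml. Preincubated 30 min at 37 °C with compound or DMSO, then placed above a 5 µm polycarbonate filter in a Boyden chamber. The lower wells held 0.5 nM human MIP-1α with or without compound. Chamber incubated 2 h at 37 °C.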

Assay [3] is described as follows: Selectivity for human CCR1 receptor over CCR4 receptor.

As usually defined, the IC50 is the midpoint of a concentration-inhibition curve.

As to `O=S(=O)(c1ccccc1Cl)N1CCC(N2CCC(O)(c3ccc(Cl)cc3)CC2)CC1`, the half-maximal inhibitory concentration (IC50) worked out at 200 nM in assay [1], 130 nM in assay [2] and 183 nM in the assay on THP-1.
Regarding `Cc1cccc(Cl)c1S(=O)(=O)N1CCC(C)(N2CCC(O)(c3ccc(Cl)cc3)CC2)CC1`, the IC50 came to 3570 nM in assay [1] and 2260 nM in assay [2].
On to `O=S(=O)(NCCCN1CCC(O)(c2ccc(Cl)cc2)CC1)c1ccccc1Br`, for which the IC50 worked out at 140 nM in assay [1] and 170 nM in assay [2].
In the same order, the values of `O=S(=O)(c1ccccc1Cl)N1CCC[C@@H](N2CCC(O)(c3ccc(Cl)cc3)CC2)C1` are 1980 nM and 1290 nM.
The like results for `O=S(=O)(NCCCN1CCC(O)(c2ccc(Cl)cc2)CC1)c1cccs1` were, in that order, 160 nM and 70 nM.
In the same order, the values of `O=S(=O)(c1ccccc1Cl)N1CCC(N2CCCC(O)(c3ccc(Cl)cc3)CC2)CC1` (stereo not drawn) are 400 nM and 130 nM.
`O=S(=O)(NCCCN1CCC(O)(c2ccc(Cl)cc2)CC1)c1ccc(F)cc1`: the figures for the IC50 in assay [1] and in assay [2] were 910 nM and 210 nM, respectively.
On to `O=S(=O)(c1c(F)cc(F)cc1Br)N1CCC(N2CCC(O)(c3ccc(Cl)cc3)CC2)CC1`, for which the values for the IC50 in assay [1] and in assay [2] were 1120 nM and 330 nM, respectively.
Regarding `O=S(=O)(NCCCN1CCC(O)(c2ccc(Cl)cc2)CC1)c1ccccc1-c1ccccc1`, the concentration for half-maximal inhibition (IC50) is 600 nM in assay [1], 84 nM in assay [2] and 151 nM in the assay with THP-1.
Consider `O=S(=O)(NCCCN1CCC(O)(c2ccc(Cl)cc2)CC1)c1ccsc1`, for which the IC50 in assay [1] is 570 nM; in assay [2] it was 385 nM.
In the same order, the values of `O=S(=O)(c1ccccc1Cl)N1CCC(N2CCC(O)(c3cc(F)c(F)c(F)c3)CC2)CC1` are 1330 nM and 2550 nM.
As for `O=S(=O)(c1ccccc1Cl)N1CCC(N2CCC(O)(c3ccc(F)c(Cl)c3)CC2)CC1`, the concentration for half-maximal inhibition (IC50) was determined as 510 nM in assay [1] and 590 nM in assay [2].
Take `O=S(=O)(NCCCN1CCC(O)(c2ccc(Cl)cc2)CC1)c1ccc(F)cc1Cl`: the figures for the 50% inhibitory concentration (IC50) in assay [1] and in assay [2] were 360 nM and 100 nM, respectively.
In the same order, the values of `CC1(N2CCC(O)(c3ccc(Cl)cc3)CC2)CCN(S(=O)(=O)c2cccs2)CC1` are greater than 10000 nM and 7330 nM.
In the same order, the values of `O=S(=O)(c1ccc(Cl)c(Cl)c1Cl)N1CCC(N2CCC(O)(c3ccc(Cl)cc3)CC2)CC1` are 3600 nM and 670 nM.
For `O=S(=O)(NCCCN1CCC(O)(c2ccc(Cl)cc2)CC1)c1ccccc1Cl`, the IC50 worked out at 110 nM in assay [1] and 40 nM in assay [2].
In the case of `O=S(=O)(c1ccccc1)N1CCC(N2CCC(O)(c3ccc(Cl)cc3)CC2)CC1`, the IC50 turned out to be 1270 nM in assay [1] and 1240 nM in assay [2]. Further, the Selectivity ratio in assay [3] was greater than 100.
Regarding `O=S(=O)(NCCCN1CCC(O)(c2ccc(Cl)cc2)CC1)c1ccc(-c2ccccc2)cc1`, the concentration for half-maximal inhibition (IC50) in assay [1] and in assay [2] was greater than 30000 nM throughout.
Consider `O=S(=O)(c1ccccc1Cl)N1CCC(N2CCC(O)(c3ccc(Cl)c(F)c3)CC2)CC1`, for which the half-maximal inhibitory concentration (IC50) is 430 nM in assay [1] and 610 nM in assay [2].
For `O=S(=O)(c1ccccc1Br)N1CCC(N2CCC(O)(c3ccc(Cl)cc3)CC2)CC1`, the IC50 in assay [1] came out at 90 nM; in assay [2], 90 nM; in the assay with THP-1 it was 42 nM. For the same molecule, in assay [3], the Selectivity ratio is greater than 100.
Consider `O=S(=O)(c1cccs1)N1CCC(N2CCC(O)(c3ccc(Cl)cc3)CC2)CC1`, for which the 50% inhibitory concentration (IC50) worked out at 970 nM in assay [1] and 1020 nM in assay [2].
The like results for `O=S(=O)(c1ccccc1Cl)N1CCC(N2CCC(O)(c3ccc(Cl)cc3)C2)CC1` (stereo not drawn) were, in that order, greater than 30000 nM and greater than 10000 nM.
Take `CC1(N2CCC(O)(c3ccc(Cl)cc3)CC2)CCN(S(=O)(=O)c2ccccc2Cl)CC1`: the values for the concentration for half-maximal inhibition (IC50) in assay [1] and in assay [2] were 5150 nM and 2260 nM, respectively.
On to `CC(C)(C)c1ccc(C2(O)CCN(C3CCN(S(=O)(=O)c4ccccc4Cl)CC3)CC2)cc1`, for which the half-maximal inhibitory concentration (IC50) in assay [1] and in assay [2] was greater than 10000 nM in each case.
Consider `O=S(=O)(NCCCN1CCC(O)(c2ccc(Cl)cc2)CC1)c1ccccc1-c1cccs1`, for which the 50% inhibitory concentration (IC50) in assay [1] came to 240 nM; in assay [2], 230 nM; in the assay with THP-1 it was 296 nM. For the same molecule, the Selectivity ratio in assay [3] is greater than 100.
Consider `O=S(=O)(c1ccccc1Cl)N1CCC[C@H](N2CCC(O)(c3ccc(Cl)cc3)CC2)C1`, for which the concentration for half-maximal inhibition (IC50) in assay [1] turned out to be 1900 nM; in assay [2], 2040 nM.
Consider `CC1CC(N2CCC(O)(c3ccc(Cl)cc3)CC2)CCN1S(=O)(=O)c1ccccc1Br` (stereo not drawn), for which the IC50 in assay [1] was found to be 220 nM; in assay [2], 120 nM.
In the same order, the values of `O=S(=O)(NCCCN1CCC(O)(c2ccc(Cl)cc2)CC1)c1ccccc1F` are 580 nM and 80 nM.
In the case of `Cc1cccc(Cl)c1S(=O)(=O)N1CCC[C@H](N2CCC(O)(c3ccc(Cl)cc3)CC2)C1`, the IC50 in assay [1] is 430 nM; in assay [2] it was 480 nM.
On to `O=S(=O)(c1ccccc1Cl)N1CCC(N2CCC(O)(c3ccc(-c4ccccc4)cc3)CC2)CC1`, for which the IC50 in assay [1] and in assay [2] was greater than 10000 nM throughout.
Take `O=S(=O)(c1ccccc1Cl)N1CCC(N2CCC(O)(c3ccc(Br)cc3)CC2)CC1`: the IC50 amounted to 440 nM in assay [1] and 180 nM in assay [2].
Regarding `O=S(=O)(c1ccccc1Cl)N1CCC(N2CCC(O)(c3ccc(Cl)c(Cl)c3)CC2)CC1`, the IC50 worked out at 890 nM in assay [1] and 180 nM in assay [2].
In the same order, the values of `O=S(=O)(NCCCN1CCC(O)(c2ccc(Cl)cc2)CC1)c1ccc(Cl)c(Cl)c1` are 1850 nM and 2460 nM.
With `Cc1ccccc1S(=O)(=O)N1CCC(N2CCC(O)(c3ccc(Cl)cc3)CC2)CC1`, the IC50 in assay [1] is 500 nM; in assay [2], 180 nM.
The like results for `O=S(=O)(c1ccccc1Br)N1CCC[C@H](N2CCC(O)(c3ccc(Cl)cc3)CC2)C1` were, in that order, 460 nM and 1300 nM.
In the same order, the values of `Cc1ccc(S(=O)(=O)NCCCN2CCC(O)(c3ccc(Cl)cc3)CC2)cc1` are 430 nM and 120 nM.
The like results for `CC1CC(N2CCC(O)(c3ccc(Cl)cc3)CC2)CCN1S(=O)(=O)c1ccccc1Cl` (stereo not drawn) were, in that order, 320 nM and 280 nM.
As to `O=S(=O)(NCCCN1CCC(O)(c2ccc(Cl)cc2)CC1)c1ccc(OC(F)(F)F)cc1`, the figures for the IC50 in assay [1] and in assay [2] were 9000 nM and 3650 nM, respectively.
In the case of `Cc1cccc(Cl)c1S(=O)(=O)NCCCN1CCC(O)(c2ccc(Cl)cc2)CC1`, the results for the IC50 in assay [1] and in assay [2] were 90 nM and 40 nM, respectively.
In the case of `Cc1cccc(Cl)c1S(=O)(=O)N1CCC[C@@H](N2CCC(O)(c3ccc(Cl)cc3)CC2)C1`, the half-inhibitory concentration (IC50) in assay [1] is 390 nM; in assay [2], 270 nM.
As to `COc1ccc(S(=O)(=O)NCCCN2CCC(O)(c3ccc(Cl)cc3)CC2)cc1`, the half-maximal inhibitory concentration (IC50) in assay [1] was 3880 nM; in assay [2], 830 nM.
The like results for `O=S(=O)(NCCCN1CCC(O)(c2ccc(Cl)cc2)CC1)c1c(Cl)cccc1Cl` were, in that order, 80 nM and 30 nM.
In the same order, the values of `COc1ccc(C2(O)CCN(C3CCN(S(=O)(=O)c4ccccc4Cl)CC3)CC2)cc1` are greater than 10000 nM and greater than 10000 nM.
